Active and inactive are the calls of the source. No cut-off for these calls is given here.
How the values were obtained:
[1] = tested on: SH-SY5Y; assay: Cytotoxicity against human SH-SY5Y cells assessed as reduction in cell viability incubated for 24 hrs by MUH reagent based spectrophotometric analysis; assay type: functional
[2] = tested on: SH-SY5Y; assay: Cytotoxicity against human SH-SY5Y cells assessed as reduction in cell viability incubated for 48 hrs by MUH reagent based spectrophotometric analysis; assay type: functional
[3] = tested on: SH-SY5Y; assay: Cytotoxicity against human SH-SY5Y cells assessed as reduction in cell viability incubated for 72 hrs by MUH reagent based spectrophotometric analysis; assay type: functional
Outline: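 SH-SY5Y in DMEM/10% FBS seeded 0.75 × 10⁴ cells/well, after 24 h treated with 0.1–100 μM for 24, 48 or 72 h. Washed, incubated with MUH 0.01 mg/mL in PBS 30 min at 37 °C in the dark; fluorescence ex 330/em 450 nm, normalized to untreated cells. IC50 by nonlinear regression, log(inhibitor) vs normalized response.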

[4] = target: Histone deacetylase 2 (Homo sapiens, UniProt Q92769); assay: Inhibition of human recombinant HDAC2 using aminoluciferin-conjugated histone 4 derived acetylated lysine peptide as substrate incubated for 30 mins by bio-luminogenic assay
[5] = target: T1, Protein deacetylase HDAC6 (Homo sapiens, UniProt Q9UBN7); assay: Inhibition of human recombinant HDAC6 using aminoluciferin-conjugated histone 4 derived acetylated lysine peptide as substrate incubated for 30 mins by bio-luminogenic assay
T1 sequence (Q9UBN7 whole entry): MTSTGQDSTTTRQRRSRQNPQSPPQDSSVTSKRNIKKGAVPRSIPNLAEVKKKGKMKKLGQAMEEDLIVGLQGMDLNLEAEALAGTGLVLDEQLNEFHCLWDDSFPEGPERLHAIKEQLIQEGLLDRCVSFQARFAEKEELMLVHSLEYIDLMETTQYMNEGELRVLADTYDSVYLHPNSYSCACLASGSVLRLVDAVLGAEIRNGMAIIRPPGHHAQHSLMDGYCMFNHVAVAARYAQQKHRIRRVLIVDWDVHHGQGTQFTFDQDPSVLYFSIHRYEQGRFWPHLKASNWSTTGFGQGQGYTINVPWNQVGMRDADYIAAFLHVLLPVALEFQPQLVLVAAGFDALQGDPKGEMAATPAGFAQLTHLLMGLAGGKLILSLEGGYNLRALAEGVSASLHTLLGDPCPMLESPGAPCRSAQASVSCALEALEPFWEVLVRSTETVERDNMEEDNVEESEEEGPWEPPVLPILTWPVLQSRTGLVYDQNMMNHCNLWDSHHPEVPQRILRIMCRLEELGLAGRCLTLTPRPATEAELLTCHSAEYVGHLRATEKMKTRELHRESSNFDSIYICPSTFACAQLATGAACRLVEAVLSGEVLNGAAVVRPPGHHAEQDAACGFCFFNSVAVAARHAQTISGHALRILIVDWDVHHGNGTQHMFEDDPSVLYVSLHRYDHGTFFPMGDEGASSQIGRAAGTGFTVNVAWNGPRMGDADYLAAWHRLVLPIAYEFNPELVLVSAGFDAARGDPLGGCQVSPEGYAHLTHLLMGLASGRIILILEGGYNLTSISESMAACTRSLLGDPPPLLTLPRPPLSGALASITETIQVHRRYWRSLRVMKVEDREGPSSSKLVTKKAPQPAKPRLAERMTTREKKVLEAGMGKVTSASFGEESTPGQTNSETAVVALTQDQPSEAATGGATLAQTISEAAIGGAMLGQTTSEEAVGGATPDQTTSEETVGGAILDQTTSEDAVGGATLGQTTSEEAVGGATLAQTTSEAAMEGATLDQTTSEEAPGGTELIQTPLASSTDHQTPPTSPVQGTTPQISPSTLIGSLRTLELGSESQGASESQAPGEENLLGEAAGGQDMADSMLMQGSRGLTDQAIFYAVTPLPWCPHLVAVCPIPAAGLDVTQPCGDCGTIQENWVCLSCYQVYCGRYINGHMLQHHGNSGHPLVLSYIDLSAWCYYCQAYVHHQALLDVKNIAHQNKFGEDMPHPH

[6] = tested on: SH-SY5Y; assay: Induction of oxidative stress in human SH-SY5Y cells assessed as increase in ROS production at 2 uM incubated for 24 hrs by DCFH-DA staining based fluorescence analysis; assay type: functional, cell-based
Outline: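 SH-SY5Y plated 1 × 10⁴ cells/well, allowed 24 h to adhere, then given 2 μM compound or vehicle for 24 h. Cells PBS-washed and loaded with 10 μM DCFDA in DMEM for 30 min, washed again; fluorescence at ex 485/em 535 nm normalized to protein content (Lowry). n = 5; mean ± SD, triplicate.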

[7] = tested on: SH-SY5Y; assay: Antioxidant activity in human SH-SY5Y cells assessed as protection against […]-induced oxidative stress at 2 uM pretreated for 24 hrs followed by incubation with […] for 30 mins by DCFH-DA staining based fluorescence analysis; assay type: functional, cell-based; conditions: time 24.5 hrs
Outline: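 SH-SY5Y seeded 1 × 10⁴ cells/well, adhered 24 h, exposed to 2 μM compound or vehicle for 24 h, then loaded with 10 μM DCFDA in DMEM for 30 min; stress induced afterwards with 100 μM TBH in PBS for 30 min. Fluorescence read at ex 485/em 535 nm, normalized to Lowry protein; n = 5, triplicate.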

[8] = tested on: SH-SY5Y; assay: Induction of apoptosis in human SH-SY5Y cells assessed as increase in PARP cleavage by measuring decrease in PARP protein expression at 10 uM incubated for 72 hrs by flow cytometry relative to control; assay type: functional; design: scale not given: the % may be the effect or the level left
Outline: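 SH-SY5Y cells, cultured in DMEM with 10% FBS at 37 °C and 5% CO2, were treated for 72 h. Cells were fixed in 4% paraformaldehyde and permeabilized with 90% cold methanol. They were stained with anti-PARP (1:100) and then an Alexa Fluor 488 secondary (1:200). Mean fluorescence intensity was read by flow cytometry and expressed as fold change versus control cells.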

[9] = tested on: HepG2; assay: Cytotoxicity against human HepG2 cells assessed as cell viability upto 10 uM incubated for 24 hrs by MTT assay; assay type: toxicity, cell-based; conditions: hepg2, 24 h
Outline: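 HepG2 in MEM with 10% FBS, plated 1.5 × 10⁴ cells/well; after 24 h exposed to 0.010–100 μM compound or vehicle for 24 h. MTT (0.2 mg/mL in PBS) for 2 h at 37 °C, formazan dissolved in DMSO, absorbance at 570 nm. Viability relative to vehicle controls, mean ± SD, n = 4.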

[10] = tested on: Neurosphere; assay: Neuroprotective activity against C57BL/6N mouse neurosphere assessed as increase in NPCs spontaneous differentiation by measuring GFAP-positive cells at 2.5 to 5 uM measured after 7 days by immunofluorescence analysis; assay type: functional, tissue-based; conditions: dose 2.5-5 µM, time 7.0 day
Outline: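 Thirty 7-day neurospheres plated on Matrigel-coated coverslips with 2.5 or 5 μM compound or DMSO, differentiated 7 days, fixed in 4% PFA, immunostained for Nestin, DCX, Olig2 or GFAP with Alexa 555 secondaries, DAPI counterstain. Intensity index = marker-positive intensity / total DAPI intensity; mean ± SD of 3 fields per condition.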

Chain of Histone deacetylase 2 (Q92769 whole entry): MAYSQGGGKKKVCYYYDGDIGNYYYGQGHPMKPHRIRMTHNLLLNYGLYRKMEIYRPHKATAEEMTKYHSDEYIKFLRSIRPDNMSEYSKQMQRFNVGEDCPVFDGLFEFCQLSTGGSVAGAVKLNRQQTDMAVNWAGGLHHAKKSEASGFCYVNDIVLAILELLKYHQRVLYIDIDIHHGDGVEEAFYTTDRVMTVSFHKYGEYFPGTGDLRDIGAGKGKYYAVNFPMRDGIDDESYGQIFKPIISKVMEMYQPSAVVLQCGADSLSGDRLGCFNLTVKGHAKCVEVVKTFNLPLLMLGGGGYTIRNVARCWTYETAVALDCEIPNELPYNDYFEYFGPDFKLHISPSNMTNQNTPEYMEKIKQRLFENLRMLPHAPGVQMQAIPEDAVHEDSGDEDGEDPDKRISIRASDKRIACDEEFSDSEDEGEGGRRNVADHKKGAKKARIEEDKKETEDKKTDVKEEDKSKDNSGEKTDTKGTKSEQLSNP

Row | Structure (SMILES) | IC50 [1] [µM] | IC50 [2] [µM] | IC50 [3] [µM] | IC50 [4] [µM] | IC50 [5] [µM] | Activity [6] | Activity [7] | Activity [8] [%] | Activity [9] | Activity [10]
1 | CC1=C(NCc2ccc(C(=O)Nc3ccccc3N)cc2)C(=O)c2ccccc2C1=O | 1.56 | 0.78 | 0.62 | 2.1 | 3.76 | Active | inactive | 56.81 | – | –
2 | CC1=C(NCCCCNC(=O)CS)C(=O)c2ccccc2C1=O | > 100 | > 100 | > 100 | 25.2 | 30 | inactive | inactive | – | Non-Toxic | inactive

— ChEMBL document CHEMBL5532752, “Integrating a quinone substructure into histone deacetylase inhibitors to cope with Alzheimer's disease and cancer” (RSC Med Chem, 2024)
